ChEMBL document CHEMBL1143862, “Backbone cyclic peptidomimetic melanocortin-4 receptor agonist as a novel orally administrated drug lead for treating obesity” (J Med Chem, 2008)
Numbered stars: 1 amine (or outer) side, 2 acyl side, 3 side chain; on linkers, the order of the positions; unused ones are H or OH. Bridge positions count the residues as written; N and C are the ends. Square brackets hold non-standard residues; d marks the D form. Peptide text beside a SMILES is read from it. NGly(3-aminopropyl) = O=C(CN(CCCN[*:3])[*:1])[*:2]; N(2-Aminoethyl)Gly = O=C(CN(CCN[*:3])[*:1])[*:2]; Adipoyl = O=C(CCCCC(=O)[*:2])[*:1]; Suc = O=C(CCC(=O)[*:2])[*:1]

Columns and labels:
Melanocortin receptor 3 = Melanocortin receptor 3 (Mus musculus, UniProt P33033); test: Agonist activity at mouse MC3R expressed in HEK293 cells; assay type: functional, cell-based
Melanocortin receptor 3, sequence (P33033 whole entry): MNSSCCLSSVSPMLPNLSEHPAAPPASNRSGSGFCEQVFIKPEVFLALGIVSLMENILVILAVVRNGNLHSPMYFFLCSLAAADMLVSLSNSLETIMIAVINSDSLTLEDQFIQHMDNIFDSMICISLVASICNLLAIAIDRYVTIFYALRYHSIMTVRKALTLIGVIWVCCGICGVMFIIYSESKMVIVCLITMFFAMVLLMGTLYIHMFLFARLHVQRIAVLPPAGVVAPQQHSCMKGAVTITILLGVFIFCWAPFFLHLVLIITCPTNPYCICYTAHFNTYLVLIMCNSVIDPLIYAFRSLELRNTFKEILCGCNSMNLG
Outline: (§1)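 HEK-293 cells stably expressing each melanocortin receptor were transfected with a CRE/β-galactosidase reporter. At 48 h post-transfection, cells were stimulated for 6 h with peptide (10^-4 to 10^-12 M) or 10^-4 M forskolin in DMEM containing 0.1 mg/mL BSA and 0.1 mM IBMX. Lysates were read with ONPG at OD 405 and normalized to protein (OD 595) and to forskolin response. Efficacy is expressed relative to NDP-MSH maximal stimulation.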

Melanocortin receptor 4 [1] = molecular target: Melanocortin receptor 4 (Mus musculus, UniProt P56450); test: Agonist activity at mouse MC4R expressed in HEK293 cells; assay type: functional, cell-based; outline: as §1
Melanocortin receptor 4 (Mus musculus, UniProt P56450), sequence (P56450 whole entry): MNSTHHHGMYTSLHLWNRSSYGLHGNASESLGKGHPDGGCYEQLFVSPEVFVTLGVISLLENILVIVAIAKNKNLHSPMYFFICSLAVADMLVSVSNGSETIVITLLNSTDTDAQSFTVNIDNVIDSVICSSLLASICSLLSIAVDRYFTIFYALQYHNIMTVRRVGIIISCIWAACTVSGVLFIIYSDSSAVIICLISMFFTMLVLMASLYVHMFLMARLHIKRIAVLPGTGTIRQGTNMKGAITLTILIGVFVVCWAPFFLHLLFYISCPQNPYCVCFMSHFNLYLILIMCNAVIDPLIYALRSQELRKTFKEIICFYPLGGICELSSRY

Melanocortin receptor 5 = Melanocortin receptor 5 (Mus musculus, UniProt P41149); test: Agonist activity at mouse MC5R expressed in HEK293 cells; assay type: functional, cell-based; outline: as §1
Melanocortin receptor 5, sequence (P41149 whole entry): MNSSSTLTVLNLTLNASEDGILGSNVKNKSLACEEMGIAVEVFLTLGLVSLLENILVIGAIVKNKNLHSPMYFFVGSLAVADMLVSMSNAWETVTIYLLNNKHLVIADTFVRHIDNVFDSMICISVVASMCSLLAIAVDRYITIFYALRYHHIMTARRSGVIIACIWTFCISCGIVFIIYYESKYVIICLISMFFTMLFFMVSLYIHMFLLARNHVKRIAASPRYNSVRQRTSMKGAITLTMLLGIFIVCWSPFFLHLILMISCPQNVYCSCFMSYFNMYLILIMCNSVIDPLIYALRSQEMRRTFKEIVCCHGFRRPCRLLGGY

[2] = Permeability across human Caco-2 cells; assay type: ADME, cell-based
Outline: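 Caco-2 cells (passage 60–66) were seeded on 0.4 µm polycarbonate inserts and used 21–23 days later at stable TEER (300–500 Ωcm²). After 30 min buffer pre-incubation at 37 °C with shaking, compound was added apically.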

[3] = Half life in Wistar rat plasma at 1 mg/kg, iv and 10 mg/kg, po; assay type: ADME, organism-based
Outline: (§2)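 Conscious male Wistar rats with a jugular vein cannula implanted 24 h beforehand received peptide dissolved in water, as an iv bolus of 1 mg/kg (n = 5) or orally at 10 mg/kg (n = 2). Heparinized blood was sampled at several times up to 24 h. Plasma was separated at 4 °C, stored at -70 °C and analysed by HPLC-MS. Parameters came from noncompartmental analysis.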

[4] = AUC in Wistar rat plasma at 1 mg/kg, iv and 10 mg/kg, po; assay type: ADME, organism-based; outline: as §2
[5] = Volume of distribution at steady state in Wistar rat plasma at 1 mg/kg, iv and 10 mg/kg, po; assay type: ADME, organism-based; details: read-out: Vdss; outline: as §2
[6] = Cmax in Wistar rat plasma at 1 mg/kg, iv; assay type: ADME, organism-based; design: dose 1 mg/kg, route intravenous; outline: as §2
[7] = Cmax in Wistar rat plasma at 10 mg/kg, po; assay type: ADME, organism-based; design: dose 10 mg/kg, route oral; outline: as §2
[8] = Tmax in Wistar rat plasma at 1 mg/kg, iv; assay type: ADME, organism-based; design: dose 1 mg/kg, route intravenous; outline: as §2
[9] = Tmax in Wistar rat plasma at 10 mg/kg, po; assay type: ADME, organism-based; design: dose 10 mg/kg, route oral; outline: as §2
Rattus norvegicus = test: Bioavailability in Wistar rat plasma at 1 mg/kg, iv and 10 mg/kg, po; assay type: ADME, organism-based; details: in vivo; outline: as §2
Mus musculus [10] = test: Reduction of food consumption in ICR:Hsd (CD1) mouse at 0.5 mg/kg, po after 1 hr relative to control; assay type: functional; design: scale not given: the % may be the effect or the level left
Outline: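 Male ICR:Hsd (CD-1) mice, 7–8 weeks old and individually caged, were fasted 16 h and then gavaged once (5 mL/kg) with peptide at 100 µg/ml or with water vehicle (n = 24). Fixed food portions were given immediately and reweighed at 1, 2, 3, 4 and 5 h. Results are mean ± SEM, analysed by RM ANOVA with Tukey's test.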

Mus musculus [11] = test: Effect on weight gain in ICR:Hsd (CD1) mouse at 0.5 mg/kg/day, po after 12 days relative to control; assay type: functional
Outline: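 Mice (n = 9) were weighed daily, then given a daily oral gavage (5 mL/kg) of peptide at 100 µg/ml or water vehicle. Weight change from day 0 was expressed as mean ± SEM and compared with controls by Student's t-test.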

[12] = Biodistribution in rat brain at 10 mg/kg, po after 8 hrs; assay type: ADME, organism-based; design: dose 10 mg/kg, route oral; details: read-out: Drug uptake
Outline: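 Rats were dosed at 10 mg/kg, iv or po. Brain was collected 8 h after dosing and extracted by a single protein precipitation (90% acetonitrile/10% formic acid, then 50 mM ammonium formate). Peptide was quantified by validated LC-MS/MS and expressed as […] tissue.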

[13] = Elimination half life in rat; assay type: ADME, tissue-based; details: plasma; outline: as §2
[14] = molecular target: Melanocyte-stimulating hormone receptor (Mus musculus, UniProt Q01727); test: Agonist activity at mouse MC1R expressed in HEK293 cells; assay type: functional, cell-based; outline: as §1
Melanocyte-stimulating hormone receptor, sequence (Q01727 whole entry): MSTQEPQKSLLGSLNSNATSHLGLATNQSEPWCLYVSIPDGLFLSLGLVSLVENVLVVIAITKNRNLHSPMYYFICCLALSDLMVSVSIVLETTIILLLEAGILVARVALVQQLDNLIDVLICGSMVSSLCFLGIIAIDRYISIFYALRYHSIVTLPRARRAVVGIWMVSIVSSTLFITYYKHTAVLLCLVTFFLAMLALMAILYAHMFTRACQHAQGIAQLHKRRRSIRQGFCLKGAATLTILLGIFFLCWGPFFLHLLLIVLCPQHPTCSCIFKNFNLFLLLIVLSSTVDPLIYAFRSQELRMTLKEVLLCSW

[15] = molecular target: Melanocortin receptor 3 (Mus musculus) (UniProt P33033); test: Stimulation of mouse MC3R expressed in HEK293 cells relative to NDP-MSH; assay type: cell-based; outline: as §1
Melanocortin receptor 3 (Mus musculus), sequence (P33033 whole entry): as the sequence (P33033 whole entry) above

[16] = molecular target: Melanocortin receptor 4 (Mus musculus) (UniProt P56450); test: Stimulation of mouse MC4R expressed in HEK293 cells relative to NDP-MSH; assay type: cell-based; outline: as §1
Melanocortin receptor 4 (Mus musculus), sequence (P56450 whole entry): as the sequence (P56450 whole entry) above

[17] = molecular target: Melanocortin receptor 5 (Mus musculus) (UniProt P41149); test: Stimulation of mouse MC5R expressed in HEK293 cells relative to NDP-MSH; assay type: cell-based; outline: as §1
Melanocortin receptor 5 (Mus musculus), sequence (P41149 whole entry): as the sequence (P41149 whole entry) above

[18] = molecular target: Melanocyte-stimulating hormone receptor (Mus musculus) (UniProt Q01727); test: Stimulation of mouse MC1R expressed in HEK293 cells relative to NDP-MSH; assay type: cell-based; outline: as §1
Melanocyte-stimulating hormone receptor (Mus musculus), sequence (Q01727 whole entry, looked up): as the sequence (Q01727 whole entry) above

Melanocortin receptor 4 [19] = molecular target: Melanocortin receptor 4 (Homo sapiens, UniProt P32245); test: Displacement of [125I]NDP-alpha-MSH from MC4R
Melanocortin receptor 4 (Homo sapiens, UniProt P32245), sequence (P32245 whole entry): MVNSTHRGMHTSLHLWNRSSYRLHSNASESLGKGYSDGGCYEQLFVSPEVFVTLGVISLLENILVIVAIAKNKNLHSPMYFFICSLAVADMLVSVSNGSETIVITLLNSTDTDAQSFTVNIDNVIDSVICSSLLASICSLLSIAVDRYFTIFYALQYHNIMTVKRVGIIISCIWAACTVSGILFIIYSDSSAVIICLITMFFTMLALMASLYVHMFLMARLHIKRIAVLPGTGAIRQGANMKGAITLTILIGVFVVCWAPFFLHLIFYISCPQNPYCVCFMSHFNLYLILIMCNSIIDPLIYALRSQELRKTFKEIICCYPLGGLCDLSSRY

## N=C(N)NCCC[C@@H]1NC(=O)[C@@H](Cc2ccccc2)NC(=O)[C@H](Cc2ccccc2)NC(=O)CCC(=O)NCCN(CC(N)=O)C(=O)[C@H](Cc2c[nH]c3ccccc23)NC1=O (F[dF]RW[N(2-Aminoethyl)Gly]-NH2; linker N-5 via Suc)
Melanocortin receptor 3
  EC50: 770 nM
Melanocortin receptor 4 [1]
  EC50: 4 nM
Melanocortin receptor 5
  EC50: 7 nM
[2]
  Papp: 17.8 ×10⁻⁶ cm/s
[3]
  half-life: > 105 min
[4]
  AUC: 416 ng·h/mL
[5]
  Vd: 2.1 L/kg
[6]
  Cmax: 977 ng/mL
[7]
  Cmax: 202 ng/mL
[8]
  Tmax: 5 min
[9]
  Tmax: 37 min
Rattus norvegicus
  F: 8.5%
Mus musculus [10]
  Activity: 46%
Mus musculus [11]
  Activity: 2.8%
[12]
  concentration at 8 h: 4700 ng/g
[13]
  half-life: 100 min
[14]
  EC50: 64 nM
[15]
  Efficacy: 100%
[16]
  Efficacy: 100%
[17]
  Efficacy: 100%
[18]
  Efficacy: 100%

## N=C(N)NCCC[C@@H]1NC(=O)[C@@H](Cc2ccccc2)NC(=O)[C@H](Cc2ccccc2)NC(=O)c2ccccc2C(=O)NCCN(CC(N)=O)C(=O)[C@H](Cc2c[nH]c3ccccc23)NC1=O
Melanocortin receptor 4 [19]
  IC50: 100 nM
Melanocortin receptor 3
  EC50: 20500 nM
Melanocortin receptor 4 [1]
  EC50: 150 nM
Melanocortin receptor 5
  EC50: 390 nM
[14]
  EC50: 550 nM
[15]
  Efficacy: 100%
[16]
  Efficacy: 100%
[17]
  Efficacy: 100%
[18]
  Efficacy: 100%

## OC[C@@H](O)[C@@H](O)[C@H](O)[C@H](O)CO [MANNITOL]
[2]
  Papp: 2.05 ×10⁻⁶ cm/s

## N=C(N)NCCC[C@@H]1NC(=O)[C@@H](Cc2ccccc2)NC(=O)[C@H](Cc2ccccc2)NC(=O)CCCCC(=O)NCCCN(CC(N)=O)C(=O)[C@H](Cc2c[nH]c3ccccc23)NC1=O (F[dF]RW[NGly(3-aminopropyl)]-NH2; linker N-5 via Adipoyl)
Melanocortin receptor 3
  EC50: 7750 nM
Melanocortin receptor 4 [1]
  EC50: 5 nM
Melanocortin receptor 5
  EC50: 26 nM
[2]
  Papp: 19 ×10⁻⁶ cm/s
[14]
  EC50: 240 nM
[15]
  Efficacy: 100%
[16]
  Efficacy: 100%
[17]
  Efficacy: 100%
[18]
  Efficacy: 100%

## N=C(N)NCCC[C@@H]1NC(=O)[C@@H](Cc2ccccc2)NC(=O)[C@H](Cc2ccccc2)NC(=O)CCC(=O)NCCCN(CC(N)=O)C(=O)[C@H](Cc2c[nH]c3ccccc23)NC1=O (F[dF]RW[NGly(3-aminopropyl)]-NH2; linker N-5 via Suc)
Melanocortin receptor 3
  EC50: 1260 nM
Melanocortin receptor 4 [1]
  EC50: 4 nM
Melanocortin receptor 5
  EC50: 2 nM
[2]
  Papp: 18.8 ×10⁻⁶ cm/s
[14]
  EC50: 28 nM
[15]
  Efficacy: 100%
[16]
  Efficacy: 100%
[17]
  Efficacy: 100%
[18]
  Efficacy: 100%

## CC(C)NCC(O)COc1cccc2ccccc12 (stereo not given) [PROPRANOLOL]
[2]
  Papp: 25 ×10⁻⁶ cm/s

## N=C(N)NCCC[C@@H]1NC(=O)[C@@H](Cc2ccccc2)NC(=O)[C@H](Cc2ccccc2)NC(=O)CCCC(=O)NCCN(CC(N)=O)C(=O)[C@H](Cc2c[nH]c3ccccc23)NC1=O
Melanocortin receptor 3
  EC50: 1460 nM
Melanocortin receptor 4 [1]
  EC50: 18 nM
Melanocortin receptor 5
  EC50: 20 nM
[2]
  Papp: 21 ×10⁻⁶ cm/s
[14]
  EC50: 120 nM
[15]
  Efficacy: 100%
[16]
  Efficacy: 100%
[17]
  Efficacy: 100%
[18]
  Efficacy: 100%

## N=C(N)NCCC[C@H](NC(=O)[C@H](Cc1c[nH]c2ccccc12)NC(=O)CN)C(=O)N[C@H](Cc1ccccc1)C(=O)N[C@@H](Cc1ccccc1)C(=O)O
[2]
  Papp: 12 ×10⁻⁶ cm/s
